Assay results as given in ChEMBL document CHEMBL2177069, “Novel peptidomimetic compounds containing redox active chalcogens and quinones as potential anticancer agents” (Eur J Med Chem, 2012).
Calls of active or inactive are those of the source. The calls are words filed in the database; no cut-off is given here.

Key:
MCF7 [1] = assay: Induction of Cell cycle arrest in human MCF7 cells assessed as G2/M phase cells at IC50 concentration after 24 hrs by PI-staining based flow cytometric analysis (reference value: 13%); type: functional
How it was run: (§1)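 MCF-7 cells (10^6) were treated for 24 h, with methanol as the vehicle control. Cells were fixed in cold 70% methanol at 4 °C for one day, washed with PBS, and permeabilized with 0.1% saponin in PBS. They were stained with propidium iodide plus RNase for 30 min. DNA content was read by flow cytometry, giving percentages of cells per cell-cycle phase.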

MCF7 [2] = assay: Induction of Cell cycle arrest in human MCF7 cells assessed as S phase cells at IC50 concentration after 24 hrs by PI-staining based flow cytometric analysis (reference value: 19%); type: functional; how it was run: as §1
MCF7 [3] = assay: Induction of Cell cycle arrest in human MCF7 cells assessed as G0/1 phase cells at IC50 concentration after 24 hrs by PI-staining based flow cytometric analysis (reference value: 68%); type: functional; how it was run: as §1
PtK2 = assay: Induction of oxidative stress in potoroo PtK2 cells assessed as hole in the endoplasmic reticulum after 24 hrs by immunofluorescence microscopic analysis; type: functional, cell-based; settings: Potorous tridactylus
How it was run: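 PtK2 cells were grown on coverslips and treated once semi-confluent, for 24 h. Cells were fixed with 3.7% paraformaldehyde followed by 0.1% Triton X-100, or with cold methanol/acetone 50:50. Primary and secondary antibodies were applied for 45 min each: anti-GRP94 for ER, anti-α-tubulin. Actin was stained with phalloidin and nuclei with DAPI. Imaging was by fluorescence microscopy with a CCD camera.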

MCF7 [4] = assay: Induction of oxidative stress in human MCF7 cells assessed as decrease in GSH level at 5 uM after 1 hr by DTNB assay relative to control; type: functional; parameters: scale not given: the % may be the effect or the level left
How it was run: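 MCF-7 cells (10^6) were treated for 1 h at 37 °C, trypsinized, and washed twice with cold PBS. GSH was extracted with chilled 5% metaphosphoric acid at 4 °C for 2 h, then the lysate was centrifuged. Supernatant was mixed with 0.2 M sodium phosphate pH 8.0 and 0.04 mM DTNB for 10 min at room temperature. Absorbance was read at 412 nm against a reagent blank, and GSH was quantified from a standard curve.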

HUVEC [5] = assay: Induction of oxidative stress in human HUVEC cells assessed as increase in superoxide free radical production after 1 hr by DHE-based by fluorescence spectrophotometric analysis; type: cell-based
How it was run: (§2)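 Cells were seeded at 10^5 per well and given graded compound concentrations for 1 h. They were then loaded with DHE or DCF probe for 30 min in the dark. Fluorescence was read immediately: DHE ex 540/em 600 nm; DCF ex 485/em 528 nm. Results were expressed as arbitrary units per 10^5 cells.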

HUVEC [6] = assay: Induction of oxidative stress in human HUVEC cells assessed as increase in hydrogen peroxide free radical production after 1 hr by DCF-based fluorescence spectrophotometric analysis; type: cell-based; how it was run: as §2
A-431 [7] = assay: Induction of oxidative stress in human A431 cells assessed as increase in superoxide free radical production after 1 hr by DHE-based by fluorescence spectrophotometric analysis; type: functional, cell-based; how it was run: as §2
A-431 [8] = assay: Induction of oxidative stress in human A431 cells assessed as increase in hydrogen peroxide free radical production after 1 hr by DCF-based fluorescence spectrophotometric analysis; type: functional, cell-based; how it was run: as §2

SMILES | Activity (MCF7 [1]) | Activity (MCF7 [2]) | Activity (MCF7 [3]) | Activity (PtK2) | Activity (MCF7 [4]) | Activity (HUVEC [5]) | Activity (HUVEC [6]) | Activity (A-431 [7]) | Activity (A-431 [8])
CC1=C([Se]CC(OC(=O)[C@@H](CO)NC(=O)OC(C)(C)C)C(=O)NC(C)(C)C)C(=O)c2ccccc2C1=O (stereo not given in full) | 12% | 7.7% | 80% | Active | 59% |  |  |  | 
CC1=C(SCCC(=O)OC(C[Se]C2=C(C)C(=O)c3ccccc3C2=O)C(=O)NCCCCCC(=O)OCc2ccccc2)C(=O)c2ccccc2C1=O (stereo not given) |  |  |  | Active |  | Non-toxic | Non-toxic | Active | Active
